PubChem BioAssay
Active and inactive are the calls of the source.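 The calls were made as follows, unless noted: active = viability at or below 30% in both replicate assays; inconclusive = viability at or below 30% in just one of the two assays; inactive = the rest.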

assay: HUVEC growth inhibition – cell-based, human, primary screen (AID 575); details: HUVEC proliferation, CellTiter-Glo luminescence, 72 h; at 10 µM; hits give low values;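 also: 100% = median of untreated cell wells with 0.1% DMSO on each plate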
How it was run: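 System: primary human umbilical vein endothelial cells; Quantity: 1250 endothelial cells in each well; Buffer or medium: supplemented EBM, 2% fetal bovine serum; Doses: one dose, 10 µM final, 0.1% DMSO; Incubation: 72 h compound incubation; Technique: ATP-based CellTiter-Glo luminescent read; Evaluation: percent of median DMSO-control luminescence; Controls: vehicle and MePR control wells.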

Question: Which viability does the source give for CCOc1ccccc1CNC(=O)CCN1C(=O)COc2ccccc21 here?
Answer: 88.8% (inactive)

Question: With CCOc1ccccc1CN1C(=O)c2ccccc2C1C(=O)NCC1CCCO1 (stereo not given) as the molecule, how does the viability read?
Answer: 98.3% (inactive)

Question: Which viability does the source give for O=C(CCCc1cccs1)Nc1nc2c(s1)CCCC2 here?
Answer: 55.3% (inactive)

Question: With COc1ccc(-c2noc(CCCC(=O)O)n2)cc1 as the molecule, how does the viability read?
Answer: 97.1% (inactive)

Question: With CCCN(Cc1cc2cc(C)ccc2[nH]c1=O)C(=O)c1cccc(OC)c1 as the molecule, how does the viability read?
Answer: 70.6% (inactive)

Question: With COC(=O)c1cnc2c(C(F)(F)F)cccc2c1OC as the molecule, how does the viability read?
Answer: 97.6% (inactive)

Question: For COc1ccccc1Nc1ccc(C(=O)NC2CCCCC2)cn1, which viability is on record?
Answer: 106% (inactive)

Question: Which viability does the source give for COc1cccc(C(=O)Nc2ncc3c(n2)CC(C)CC3=O)c1 (stereo not given) here?
Answer: 107% (inactive)

Question: With Cc1ccc(-n2c(Cn3cnc4ccccc43)nnc2SCC(=O)O)cc1 as the molecule, how does the viability read?
Answer: 94.3% (inactive)

Question: Which viability does the source give for COCCNc1oc(-c2ccc(C)cc2)nc1C#N here?
Answer: 113% (inactive)

Question: With c1cn(C23CC4CC(CC(C4)C2)C3)cn1 as the molecule, how does the viability read?
Answer: 104% (inactive)

Question: Which viability does the source give for CCN(Cc1cc2ccccc2[nH]c1=O)S(=O)(=O)c1ccccc1 here?
Answer: 98.4% (inactive)

Question: With CCCCn1nc(C(=O)N2CCc3ccccc32)c2ccccc2c1=O as the molecule, how does the viability read?
Answer: 91.8% (inactive)

Question: Which viability does the source give for Cc1ccc(NCc2nnc(SCC(=O)N3CCCCC3)n2CC2CCCO2)c(C)c1 (stereo not given) here?
Answer: 106% (inactive)

Question: Which viability does the source give for COC(=O)c1[nH]c2ccc(F)cc2c1NS(=O)(=O)c1ccc(OC)cc1OC here?
Answer: 88.5% (inactive)

Question: Which viability does the source give for O=c1cc(COn2nnc3ccc(C(F)(F)F)cc32)nc2sccn12 here?
Answer: 104% (inactive)

Question: For CS(=O)(=O)N1CCCC(C(=O)NCCCN2CCc3ccccc3C2)C1 (stereo not given), which viability is on record?
Answer: 102% (inactive)

Question: With CCNc1nc(N2CCOCC2)nc(N(c2ccccc2)c2ccccc2)n1 as the molecule, how does the viability read?
Answer: 62.2% (inactive)

Question: For NC(=O)CSc1nnc(-c2cc3ccccc3o2)n1Cc1ccccc1, which viability is on record?
Answer: 104% (inactive)

Question: With CS(=O)(=O)Nc1ccc(C(=O)NCc2ccco2)cc1 as the molecule, how does the viability read?
Answer: 104% (inactive)

Question: For Cc1cc(C)c2[nH]c(=O)c(C(c3nnnn3Cc3ccc4c(c3)OCO4)N3CCC(C)CC3)cc2c1 (stereo not given), which viability is on record?
Answer: 84.4% (inactive)

Question: With Cc1ccc(CNC(=O)CSc2n[nH]c(N)n2)cc1 as the molecule, how does the viability read?
Answer: 82.3% (inactive)

Question: Which viability does the source give for C=C(C)Cn1c(N2CCN(CC)CC2)nc2c1c(=O)[nH]c(=O)n2C here?
Answer: 80% (inactive)

Question: For Cc1cc(C(=O)CN2C(=O)c3ccccc3C2=O)c(C)n1Cc1cccs1, which viability is on record?
Answer: 111% (inactive)

Question: With Cc1ccc2nc(NCCCN3CCOCC3)c(C=NCCCN3CCOCC3)c(=O)n2c1 as the molecule, how does the viability read?
Answer: 99.1% (inactive)

Question: Which viability does the source give for O=C(Cn1cnc2ccccc2c1=O)NCCC(=O)N1CCN(c2ccccc2)CC1 here?
Answer: 99.6% (inactive)

Question: With O=C(C1CCC1)N1CCc2cc(S(=O)(=O)N3CCc4ccccc4C3)ccc21 as the molecule, how does the viability read?
Answer: 72.1% (inactive)

Question: For CCC(=O)N1CCc2cc(Br)cc(S(=O)(=O)CCC(=O)NCC3CCCO3)c21 (stereo not given), which viability is on record?
Answer: 106% (inactive)

Question: Which viability does the source give for Cc1nc2ccccc2n1CCC(=O)Nc1cccc(F)c1 here?
Answer: 93.6% (inactive)

Question: For CN(C)C(=O)N1CCC(C(=O)NC2CCCCCCC2)CC1, which viability is on record?
Answer: 105% (inactive)

Question: Which viability does the source give for O=C(CSCCSCC(=O)c1ccco1)c1ccco1 here?
Answer: 77.3% (inactive)

Question: For O=c1cnnc(NCc2ccccc2)[nH]1, which viability is on record?
Answer: 106% (inactive)

Question: With COc1ccccc1C1CC(c2ccc(C)cc2)Nc2ncnn21 (stereo not given) as the molecule, how does the viability read?
Answer: 108% (inactive)

Question: For O=c1cc(CSc2ccccn2)c2ccccc2[nH]1, which viability is on record?
Answer: 85.2% (inactive)

Question: Which viability does the source give for COC(=O)CC1SC(=O)NC1=O (stereo not given) here?
Answer: 102% (inactive)

Question: With Cc1ccc(C)c(N2CCN(S(=O)(=O)c3ccc4c(c3)OCCO4)CC2)c1 as the molecule, how does the viability read?
Answer: 99.2% (inactive)

Question: Which viability does the source give for O=C(NCCC1=CCCCC1)c1cc2c(s1)CS(=O)(=O)C2 here?
Answer: 85.7% (inactive)

Question: For Cc1c(C(=O)OC(C)C)[nH]c2c1C(=O)CCC2, which viability is on record?
Answer: 102% (inactive)

Question: With Cc1cc(NCCN2CCCCC2)n2c(nc3ccccc32)c1C#N as the molecule, how does the viability read?
Answer: 96.2% (inactive)

Question: For CCOC(=O)Cn1nc(-c2ccc(C)cc2)ccc1=O, which viability is on record?
Answer: 94.1% (inactive)

assay: growth inhibitors of H69AR lung tumor, primary screen, human, duplicate replicates (AID 580;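 active = viability at or under a set limit in both replicates, limit being median viability minus 3 SD, cut at about 48% in these data, passing the limit was not always enough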;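 also: 100% = mean luminescence of untreated wells and 0% = no signal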); details: H69AR lung tumor cells viability, ATP luminescence, 72 h; at 10 µM; hits give low values

Question: With CCOc1ccccc1CNC(=O)CCN1C(=O)COc2ccccc21 as the molecule, how does the viability read?
Answer: 92.9% (inactive)

Question: With CCOc1ccccc1CN1C(=O)c2ccccc2C1C(=O)NCC1CCCO1 (stereo not given) as the molecule, how does the viability read?
Answer: 101% (inactive)

Question: Which viability does the source give for O=C(CCCc1cccs1)Nc1nc2c(s1)CCCC2 here?
Answer: 84.5% (inactive)

Question: With COc1ccc(-c2noc(CCCC(=O)O)n2)cc1 as the molecule, how does the viability read?
Answer: 95% (inactive)

Question: Which viability does the source give for CCCN(Cc1cc2cc(C)ccc2[nH]c1=O)C(=O)c1cccc(OC)c1 here?
Answer: 81.2% (inactive)

Question: For COC(=O)c1cnc2c(C(F)(F)F)cccc2c1OC, which viability is on record?
Answer: 98.4% (inactive)

Question: For COc1ccccc1Nc1ccc(C(=O)NC2CCCCC2)cn1, which viability is on record?
Answer: 93.2% (inactive)

Question: Which viability does the source give for COc1cccc(C(=O)Nc2ncc3c(n2)CC(C)CC3=O)c1 (stereo not given) here?
Answer: 109% (inactive)

Question: For Cc1ccc(-n2c(Cn3cnc4ccccc43)nnc2SCC(=O)O)cc1, which viability is on record?
Answer: 97.7% (inactive)

Question: With COCCNc1oc(-c2ccc(C)cc2)nc1C#N as the molecule, how does the viability read?
Answer: 85.9% (inactive)

Question: Which viability does the source give for c1cn(C23CC4CC(CC(C4)C2)C3)cn1 here?
Answer: 92.3% (inactive)

Question: With CCN(Cc1cc2ccccc2[nH]c1=O)S(=O)(=O)c1ccccc1 as the molecule, how does the viability read?
Answer: 87.1% (inactive)

Question: For CCCCn1nc(C(=O)N2CCc3ccccc32)c2ccccc2c1=O, which viability is on record?
Answer: 93.9% (inactive)

Question: For Cc1ccc(NCc2nnc(SCC(=O)N3CCCCC3)n2CC2CCCO2)c(C)c1 (stereo not given), which viability is on record?
Answer: 88.7% (inactive)

Question: For COC(=O)c1[nH]c2ccc(F)cc2c1NS(=O)(=O)c1ccc(OC)cc1OC, which viability is on record?
Answer: 84.4% (inactive)

Question: For O=c1cc(COn2nnc3ccc(C(F)(F)F)cc32)nc2sccn12, which viability is on record?
Answer: 85.7% (inactive)

Question: With CS(=O)(=O)N1CCCC(C(=O)NCCCN2CCc3ccccc3C2)C1 (stereo not given) as the molecule, how does the viability read?
Answer: 95.1% (inactive)

Question: For CCNc1nc(N2CCOCC2)nc(N(c2ccccc2)c2ccccc2)n1, which viability is on record?
Answer: 84.2% (inactive)

Question: Which viability does the source give for NC(=O)CSc1nnc(-c2cc3ccccc3o2)n1Cc1ccccc1 here?
Answer: 90.3% (inactive)

Question: For CS(=O)(=O)Nc1ccc(C(=O)NCc2ccco2)cc1, which viability is on record?
Answer: 103% (inactive)

Question: For Cc1cc(C)c2[nH]c(=O)c(C(c3nnnn3Cc3ccc4c(c3)OCO4)N3CCC(C)CC3)cc2c1 (stereo not given), which viability is on record?
Answer: 86.7% (inactive)

Question: For Cc1ccc(CNC(=O)CSc2n[nH]c(N)n2)cc1, which viability is on record?
Answer: 96.6% (inactive)

Question: For C=C(C)Cn1c(N2CCN(CC)CC2)nc2c1c(=O)[nH]c(=O)n2C, which viability is on record?
Answer: 85.7% (inactive)

Question: For Cc1cc(C(=O)CN2C(=O)c3ccccc3C2=O)c(C)n1Cc1cccs1, which viability is on record?
Answer: 86.3% (inactive)

Question: With Cc1ccc2nc(NCCCN3CCOCC3)c(C=NCCCN3CCOCC3)c(=O)n2c1 as the molecule, how does the viability read?
Answer: 81.9% (inactive)

Question: For O=C(Cn1cnc2ccccc2c1=O)NCCC(=O)N1CCN(c2ccccc2)CC1, which viability is on record?
Answer: 92% (inactive)

Question: Which viability does the source give for O=C(C1CCC1)N1CCc2cc(S(=O)(=O)N3CCc4ccccc4C3)ccc21 here?
Answer: 89% (inactive)

Question: With CCC(=O)N1CCc2cc(Br)cc(S(=O)(=O)CCC(=O)NCC3CCCO3)c21 (stereo not given) as the molecule, how does the viability read?
Answer: 92.8% (inactive)

Question: With Cc1nc2ccccc2n1CCC(=O)Nc1cccc(F)c1 as the molecule, how does the viability read?
Answer: 79.9% (inactive)

Question: Which viability does the source give for CN(C)C(=O)N1CCC(C(=O)NC2CCCCCCC2)CC1 here?
Answer: 92.9% (inactive)

Question: For O=C(CSCCSCC(=O)c1ccco1)c1ccco1, which viability is on record?
Answer: 101% (inactive)

Question: For O=c1cnnc(NCc2ccccc2)[nH]1, which viability is on record?
Answer: 103% (inactive)

Question: For COc1ccccc1C1CC(c2ccc(C)cc2)Nc2ncnn21 (stereo not given), which viability is on record?
Answer: 102% (inactive)

Question: Which viability does the source give for O=c1cc(CSc2ccccn2)c2ccccc2[nH]1 here?
Answer: 93.1% (inactive)

Question: Which viability does the source give for COC(=O)CC1SC(=O)NC1=O (stereo not given) here?
Answer: 105% (inactive)

Question: With Cc1ccc(C)c(N2CCN(S(=O)(=O)c3ccc4c(c3)OCCO4)CC2)c1 as the molecule, how does the viability read?
Answer: 106% (inactive)

Question: Which viability does the source give for O=C(NCCC1=CCCCC1)c1cc2c(s1)CS(=O)(=O)C2 here?
Answer: 88.5% (inactive)

Question: With Cc1c(C(=O)OC(C)C)[nH]c2c1C(=O)CCC2 as the molecule, how does the viability read?
Answer: 106% (inactive)

Question: With Cc1cc(NCCN2CCCCC2)n2c(nc3ccccc32)c1C#N as the molecule, how does the viability read?
Answer: 85.1% (inactive)

Question: Which viability does the source give for CCOC(=O)Cn1nc(-c2ccc(C)cc2)ccc1=O here?
Answer: 100% (inactive)
